Assay outcomes (PubChem BioAssay)
Rows were chosen to be rich in hits. Some 4.1% of all compounds tested hit in one or more screens of this group.
ATG4B inhibitor = blocks human ATG4B protease cleavage of LC3 substrate | inhibition, % at 8.33 µM | 0.51% of 340,000 active | AID 504462 | ATG4B cleavage of LC3-PLA2, NBD-HPC fluorescence, 1 h | Q9Y4P1; in the data active means inhibition above about 40%
MC4R antagonist = blocks human MC4R cAMP signaling. 0.48% of 360,000 active. P32245. MC4R-expressing cells, MTII-stimulated cAMP, LANCE TR-FRET. inhibition, % at 6.5 µM;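 active means inhibition above its plate's cutoff, the mean of tested wells on that plate plus 3 SD, cut at about 29% in these data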;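 further: 0% = Melanotan II alone and 100% = Melanotan II plus saturating MCL0020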
Target sequence (P32245 whole entry, looked up): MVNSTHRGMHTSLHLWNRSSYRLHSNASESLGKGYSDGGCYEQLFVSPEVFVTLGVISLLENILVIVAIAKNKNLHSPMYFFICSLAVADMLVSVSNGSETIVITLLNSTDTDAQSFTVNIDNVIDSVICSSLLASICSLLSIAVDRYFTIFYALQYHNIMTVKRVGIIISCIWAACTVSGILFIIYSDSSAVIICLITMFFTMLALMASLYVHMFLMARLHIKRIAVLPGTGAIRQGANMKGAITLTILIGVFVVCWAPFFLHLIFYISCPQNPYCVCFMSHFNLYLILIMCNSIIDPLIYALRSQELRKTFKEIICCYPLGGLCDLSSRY
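Test system: U2OS cells stably expressing human melanocortin 4 receptor (MC4R); also added: Melanotan II challenge; compound: 6.5 µM single dose; timing: 30-min compound preincubation, 1-h Melanotan II challenge, 1-h detection, room temperature; signal: Eu-cAMP/anti-cAMP TR-FRET, emission 671 nm; repeats: one well per compound, no replicates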
SMARCA2 activ = SMARCA2 function activation, primary screen; activation, % at 9.1 µM; 1% of 370,000 active; MG213 cells, MMTV-luciferase reporter, dexamethasone, overnight; in the data active means activation above about 7.8%;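 further: 0% = vehicle wells and 100% = reference activator wells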
MPTP inh = blocks calcium-induced mitochondrial swelling | 1.4% of 360,000 active | isolated mouse mitochondria, Ca2+ swelling absorbance, 30 min | inhibition, % at 10 µM | AID 602449;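 active means inhibition of 50% or more, scaled per plate between neutral and stimulator controls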;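 further: 0% = DMSO wells given calcium and 100% = 1 mM EGTA wells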
MC4R barr agon = human MC4R agonism via beta-arrestin | P32245 | U2OS MC4R beta-arrestin complementation, luminescence; percent of melanotan II response, DMSO zero | activation, % at 8.9 µM | 0.98% of 360,000 active;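 active means activation above a per-plate cutoff, the mean activation of sample wells on that plate plus 3 SD, cut at about 8% in these data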
ATG4B conf = confirmation of human ATG4B inhibitors; shares compounds with ATG4B inhibitor; 92% of 320 active; ATG4B protease fluorescent substrate cleavage assay; inhibition, % at 8.33 µM; in the data active means inhibition above about 39%
PLA2 ctr = counter-screen for ATG4B inhibitors: human phospholipase A2. inhibition, % at 8.33 µM. shares compounds with ATG4B inhibitor. purified PLA2, NBD-C6-HPC fluorescence, 45 min. 66% of 1,600 active; in the data active means inhibition above about 50%
Target sequence (P04054 whole entry, looked up): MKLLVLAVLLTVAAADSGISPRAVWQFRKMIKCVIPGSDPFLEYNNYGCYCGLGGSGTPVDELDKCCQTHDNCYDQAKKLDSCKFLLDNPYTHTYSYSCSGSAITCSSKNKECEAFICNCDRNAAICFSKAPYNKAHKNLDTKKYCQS
Active calls of the source: *; nt = no result given.

SMILES	ATG4B inhibitor	MC4R antagonist	SMARCA2 activ	MPTP inh	MC4R barr agon	others
C[C@@H]1C=CCCO[C@]12C(=O)N(Cc1ccc(Br)cc1)c1ccccc12	nt	nt	-6	nt	nt
O=C(C(=O)N1CCN(S(=O)(=O)c2ccc(Cl)cc2)CC1)c1cccc(C(F)(F)F)c1	nt	nt	-5	nt	nt
COc1cc(C(=O)OCC(=O)NCCC2=CCCCC2)ccc1OCC(C)C	-3	2	1	0	9.2*
O=C(NCc1cccc(C(F)(F)F)c1)N1CCN(C(=O)c2ccccc2)CC1	56*	12	-2	0	-4	PLA2 ctr=61*
O=C1c2ccccc2C(=O)N1CCCc1c[nH]c2ccc(Cl)cc12	53*	-1	-2	4	0	PLA2 ctr=50
O=C(NCc1ccccc1)c1noc2c1CCCC2	9	3	5	0	0
CCOC(=O)c1c(C)[nH]c(C(=O)COC(=O)c2oc3ccccc3c2C)c1C	-4	-3	-1	8	8.3*
Cc1nc(NC(=O)c2ccccc2)sc1-c1csc(NCc2ccco2)n1	41*	15	nt	0	-2	PLA2 ctr=67*
COC(=O)C1CN(CCc2ccccc2)CCS(=O)(=O)N1Cc1ccccc1 (stereo not given)	nt	nt	-2	nt	nt
NC(=O)c1ccsc1NC(=O)COC(=O)c1ccc([N+](=O)[O-])o1	-2	-3	3	0	-1
CC[C@@H](C(=O)[C@@H](C)[C@@H](O)[C@H](C)[C@@H]1O[C@@H]([C@@H](CC)C(=O)O)CC[C@@H]1C)[C@H]1O[C@]2(C=C[C@@H](O)[C@]3(CC[C@@](C)([C@H]4CC[C@](O)(CC)[C@H](C)O4)O3)O2)[C@H](C)C[C@@H]1C	0	10	-12	4	36*
O=C(O)c1ccc(S(=O)(=O)/N=C2\C=C(Nc3ccccc3F)C(=O)c3ccccc32)cc1	77*	-60	-8	6	-1	PLA2 ctr=75*
O=C(c1ccccc1)n1ccc2ccc(-c3ccc4ccn(Cc5ccccc5)c4c3)cc21	nt	nt	-3	nt	nt
O=S(=O)(CC1NCc2cc(F)ccc21)NCc1ccccc1 (stereo not given)	nt	nt	-2	nt	nt
Cc1cc(NC(=O)COC(=O)c2cccc(OCc3ccccc3)c2)no1	-6	-4	0	4	8.5*
COc1ccc2cc(/C=N/NC(=O)CSCc3ccc([N+](=O)[O-])cc3)c(Cl)nc2c1	-15	10	0	2	12*
CN(CCOC(=O)c1cc2ccccc2o1)C1CN(Cc2cn(Cc3ccc([N+](=O)[O-])cc3)nn2)S(=O)(=O)C1 (stereo not given)	nt	nt	0	nt	nt
CC(=O)Nc1cccc(C(C)C2=CCCCC2)c1 (stereo not given)	nt	nt	7.8*	nt	nt
CSc1ccc(/C=N/NC(=O)c2ccc(C)c(C)c2)cc1	5	13	0	2	-2
CC(=O)n1cc(N(C(=O)CCl)c2ccccc2)c2ccccc21	5	22	-8	2	17*
CCCn1c(C)cc(C(=O)CN2C(=O)c3ccccc3S2(=O)=O)c1C	nt	4	-9	-2	-2
CC1=C(C(=O)Nc2cccc(C(=O)NCc3ccccc3C)c2)SCCO1	54*	2	-4	-1	-1	PLA2 ctr=64*
Nc1c(-c2cccs2)cnn1-c1nc(-c2ccc(F)cc2)cs1	5	-1	0	10	9.6*
COC(=O)c1ccc(-c2ccc(/C=N/NC(=O)CC3(C)OCCCO3)o2)cc1	-4	-16	7.8*	1	-1
COc1ccc(CCOC(=O)c2ccc(NC(=O)CC#N)cc2)cc1	-12	6	1	1	-3
SMILES	ATG4B inhibitor	MC4R antagonist	SMARCA2 activ	MPTP inh	MC4R barr agon	others
O=C1Nc2ccccc2S/C1=C/Nc1cccc(Cl)c1	-8	-4	3	8	13*
Cc1c(Cl)cccc1NC(=O)Nc1cc(C(C)(C)C)on1	78*	7	0	-1	3	PLA2 ctr=84*
COc1cc2c(cc1NC(=O)CSc1nnc(-c3ccccc3C)n1Cc1ccco1)oc1ccccc12	nt	nt	-5	nt	nt
Cc1nccn1-c1ccc(NC(=O)[C@@H](Cc2ccccc2)NC(=O)[C@H]2O[C@@H](n3ccc(=O)[nH]c3=O)[C@H](O)[C@@H]2O)cc1	nt	nt	-3	nt	nt
COc1cc(NC(=O)c2ccccc2F)ccc1NC(=O)c1cc2ccccc2o1	-3	1	-3	-1	8.8*
CCOC(=O)C(=NC(C)CC)NNc1cccc(C(F)(F)F)c1 (stereo not given)	40*	27	-2	12	2	PLA2 ctr=4
Cc1ccccc1NC1=C/C(=N\S(=O)(=O)c2ccc(C(=O)O)cc2)c2ccccc2C1=O	59*	-24	-7	7	-4	ATG4B conf=37;PLA2 ctr=28
Cn1c(=O)[nH]c(=O)c2c1nc(Br)n2CC(O)COc1ccccc1 (stereo not given)	0	6	7.9*	-1	-1
COc1ccc(OC)c(/C=C2/Sc3ccccc3C2=O)c1	14	9	1	0	9.5*
Cc1cccc(C(=O)Nc2c(-c3ccccc3)nc3ncccn23)c1	nt	nt	-1	nt	nt
Cc1cccc(N(C(=O)c2csnn2)C(C(=O)NCc2ccccc2)c2ccc(C)o2)c1 (stereo not given)	2	16	-3	0	-1
Cc1ccc(Oc2nc(-c3ccccc3)ncc2S(C)(=O)=O)cc1	-11	-4	5	-2	8.4*
CCOc1nc(Nc2cc(Cl)ccc2OC)nc(OCC)n1	-1	-2	-3	3	0
COc1cccc(-c2csc(N3CCN(CC(=O)NNC(=O)c4ccc(Cl)cc4)CC3)n2)c1	-38	0	2	0	8.8*
O=C(CNC(=O)/C(=C\c1ccc(F)cc1)NC(=O)c1ccccc1)OCc1ccccc1	-3	44*	1	0	0
COc1cccc(-c2csc(N3CCN(CC(=O)NNC(=O)c4ccc(Br)cc4)CC3)n2)c1	-24	-5	-5	0	10.0*
Oc1ccc(Cl)cc1C=NCCc1ccccc1	43*	3	-3	8	-2
CCN(CC)C(=O)CC[C@@H]1CC[C@]2(CCCN(C(=O)c3ccno3)C2)O1	nt	nt	-1	nt	nt
Cc1ccc(C=Nn2c(-c3n[nH]c4c3CCC4)n[nH]c2=S)s1	nt	nt	-2	nt	nt
COc1ccc(C(=O)NNC2=Nc3cccc4cccc2c34)cc1	-4	-5	-1	3	9.0*
CCOc1ccc(CCNC(=O)C2CC(=O)N(CCc3ccccc3)C2)cc1OCC (stereo not given)	-3	27	-1	1	2
O=C(COc1ccc(/C=N/NC(=O)c2cc3ccccc3o2)cc1Cl)Nc1ccccc1	0	1	nt	0	20*
COc1ccc(-c2cccc3[nH]c4c(c23)CCN2C(=O)[C@H]3[C@H](C)ON(C)[C@H]3C[C@@H]42)cc1	nt	nt	3	nt	nt
